The results in this text go back to ChEMBL document CHEMBL1129039 (J Med Chem, 1996).

Data set [1] deals with T1, B2 bradykinin receptor (Homo sapiens, UniProt P30411).
T1 sequence (P30411 whole entry): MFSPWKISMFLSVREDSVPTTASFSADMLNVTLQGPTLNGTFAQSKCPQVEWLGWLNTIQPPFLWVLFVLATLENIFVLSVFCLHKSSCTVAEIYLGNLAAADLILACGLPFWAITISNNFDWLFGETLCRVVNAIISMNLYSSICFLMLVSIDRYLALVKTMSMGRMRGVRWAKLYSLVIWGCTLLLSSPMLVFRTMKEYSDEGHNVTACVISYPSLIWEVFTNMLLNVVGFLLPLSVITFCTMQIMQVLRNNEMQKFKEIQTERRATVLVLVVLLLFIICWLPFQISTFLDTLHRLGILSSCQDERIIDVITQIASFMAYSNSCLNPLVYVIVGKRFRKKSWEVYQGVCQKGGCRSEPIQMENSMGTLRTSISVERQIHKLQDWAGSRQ
Description: Binding affinity towards Bradykinin receptor B2 in human S34 clone cells. In kind it is cell-based.

Data set [2] can be described thus: In vitro stability was measured in rat kidney tissue preparation. In kind it is ADME. Summed up: (§1)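 Lung or kidney cortical membranes made by differential centrifugation and stored at -20 °C. Dilutions in PBS: porcine kidney 1:10, rat kidney 1:100, porcine lung 1:1. Compound at 1 mM in PBS, 10 μL, incubated with 90 μL diluted membranes for various times. Quenched with ethanol, centrifuged.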

A short description of data set [3]: In vitro stability was measured in porcine kidney tissue preparation. In kind it is ADME, Sus scrofa. As to conditions: pig. Summed up:
as §1

Data set [4] addresses T2, B2 bradykinin receptor (Rattus norvegicus, UniProt P25023).
T2 sequence (P25023 whole entry): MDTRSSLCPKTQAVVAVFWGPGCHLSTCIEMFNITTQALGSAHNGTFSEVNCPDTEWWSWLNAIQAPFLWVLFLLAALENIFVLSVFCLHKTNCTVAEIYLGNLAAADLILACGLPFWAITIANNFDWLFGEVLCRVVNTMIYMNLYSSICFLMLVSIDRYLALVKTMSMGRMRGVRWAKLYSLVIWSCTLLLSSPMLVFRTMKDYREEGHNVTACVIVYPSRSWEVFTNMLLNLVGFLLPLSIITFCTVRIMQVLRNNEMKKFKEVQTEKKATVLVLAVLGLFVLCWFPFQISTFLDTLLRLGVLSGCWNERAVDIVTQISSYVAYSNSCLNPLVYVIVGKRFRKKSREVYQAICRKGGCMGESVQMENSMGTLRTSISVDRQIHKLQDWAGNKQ
Description: In vitro Bradykinin receptor B2 antagonist activity by using rat uterus functional assay. In kind it is tissue-based. As to conditions: for Kb: read-out: pA2 (converted). The procedure, abridged:
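Uterine horns from female Sprague-Dawley rats primed with stilbesterol (100 μg/kg) 18 h earlier. Tissue held at 1 g tension in De Jalon's solution, 31 °C, aerated. Potency by Arunlakshana-Schild analysis.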

The nature of data set [5]: Binding affinity towards bradykinin receptor using [3H]BK as radioligand in guinea pig ileum. In kind it is tissue-based, Cavia porcellus. The procedure, abridged: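 Ileal membranes from Duncan-Hartley guinea pigs, 0.2 mg/mL, room temperature in 25 mM TES pH 6.8 with 1,10-phenanthroline, DTT, captopril, bacitracin, thiorphan, 0.1% BSA. […] Filtered on PEI-pretreated GF/B, washed with cold Tris pH 7.5/NaCl/BSA, scintillation counted. Mean ± SD, n = 4.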

For data set [6], the target named is B1 bradykinin receptor (Oryctolagus cuniculus). Description: In vitro Bradykinin receptor B1 antagonist activity in functional tissue within rabbit aorta.
The nature of data set [7]: In vitro stability was measured in human plasma tissue preparation. In kind it is ADME.
Data set [8] in a line: In vitro stability was measured in porcine lung tissue preparation. In kind it is ADME, Sus scrofa. To be noted: pig. The procedure, abridged:
as §1

The test system of data set [9] is Oryctolagus cuniculus. Description: Effective dose for bradykinin B1 activity after administration (10 ug/kg/min) in rabbit. In kind it is functional.
The test system of data set [10] is Oryctolagus cuniculus. Description: Percent inhibition after intravenously administration compound at 60 min in rabbit; expressed as percent inhibition. In kind it is functional.
The test system of data set [11] is Oryctolagus cuniculus. Description: Effective dose for bradykinin B1 activity after administration (1 ug/kg/min) in rabbit. In kind it is functional.
Data set [12] has as its system Oryctolagus cuniculus. Description: Effective dose for bradykinin B2 activity after administration (0.03 ug/kg/min) in rabbit. In kind it is functional.
Data set [13] deals with Oryctolagus cuniculus. Description: Effective dose for bradykinin B2 activity after administration (0.01 ug/kg/min) in rabbit. In kind it is functional.
The test system of data set [14] is Oryctolagus cuniculus. Description: Effective dose for bradykinin B1 activity after administration (3 ug/kg/min) in rabbit. In kind it is functional.
Data set [15] has as its system Oryctolagus cuniculus. Description: Effective dose for bradykinin B2 activity after administration (0.1 ug/kg/min) in rabbit. In kind it is functional.
Data set [16] deals with Rattus norvegicus. Description: Percent inhibition after subcutaneously administration compound at 3H in rat; expressed as percent inhibition. In kind it is functional.
Data set [17] is filed under the species Rattus norvegicus. Description: Percent recovery was evaluated in rat. In kind it is functional, organism-based. Summed up:
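Same rat uterus preparation. […] Its pD2 is compared with the initial control pD2. The difference against concurrent control gives percentage recovery of agonist response.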

Data set [18] relates to Oryctolagus cuniculus. Description: Selectivity was determined as response after administration (0.1 ug/mg/kg) to that of preantagonist response in rabbit; B2 block only. In kind it is functional, organism-based.
The target of data set [19] is T3, B2 bradykinin receptor (Rattus norvegicus) (UniProt P25023).
T3 sequence (whole entry): T2 sequence (P25023 whole entry)
Description: In vitro Bradykinin receptor B2 antagonist activity by using rat uterus functional assay; agonist. In kind it is tissue-based. As to conditions: filed as agonist.

The structures appear in SMILES notation. The source made the active and inactive calls.

In general, Ki refers to the equilibrium dissociation constant of an inhibitor or competing ligand from its target. Read a high Ki as lower affinity. As a reminder, the half-life is the time needed for the level to fall by half in the phase considered. Low values mean rapid decline, high ones slow decline. The term IC50 denotes the point on the concentration scale where inhibition reaches its midpoint. Low readings indicate greater potency, high ones weaker potency. In turn, `NC(N)=NCCCC(N)C(=O)NC(CCCN=C(N)N)C(=O)N1CCC[C@H]1C(=O)N1C[C@H](O)C[C@H]1C(=O)NCC(=O)N[C@@H](Cc1cccs1)C(=O)N[C@@H](CO)C(=O)N1Cc2ccccc2C[C@@H]1C(=O)N(CC(=O)NC(CCCN=C(N)N)C(=O)O)C1CCCCC1` (stereo in doubt) [listing 1 of 3 here] showed a Ki on B2 bradykinin receptor [1] of 0.24 nM. The half-life in data set [2], in data set [3], in data set [7] and in [8] was more than 6 h each time. In addition, the Kb on B2 bradykinin receptor [4] is 0.49 nM. In data set [5], the “Log Ki” value is reported as -10.11. In data set [6], this molecule had an IC50 of more than 10000 nM.

For the molecule `NC(N)=NCCC[C@@H](N)C(=O)N[C@@H](CCCN=C(N)N)C(=O)N1CCC[C@H]1C(=O)N1C[C@H](O)C[C@H]1C(=O)NCC(=O)N[C@@H](Cc1cccs1)C(=O)N[C@@H](CO)C(=O)N1Cc2ccccc2C[C@@H]1C(=O)N1[C@H](C(=O)N[C@@H](CCCN=C(N)N)C(=O)O)C[C@@H]2CCCC[C@@H]21` [ICATIBANT], the half-life in data set [2], in [3], in data set [7] and in [8] was more than 6 h each time. Also, the Kb at B2 bradykinin receptor [4] is 0.316 nM.

With `N=C(N)NCCC[C@@H](N)C(=O)N[C@@H](CCCNC(=N)N)C(=O)N1CCC[C@H]1C(=O)N1C[C@H](O)C[C@H]1C(=O)NCC(=O)N[C@@H](Cc1ccccc1)C(=O)N[C@@H](CO)C(=O)N1C[C@@H](Sc2ccccc2)C[C@@H]1C(=O)N1[C@H](C(=O)N[C@@H](CCCNC(=N)N)C(=O)O)C[C@@H]2CCCC[C@@H]21`, the half-life in data set [2] was more than 6 h; in data set [3], 1.17 h.

The Inhibition is the relative decrease from the control value, in per cent. For the molecule `NC(N)=NCCCC(N)C(=O)NC(CCCN=C(N)N)C(=O)N1CCC[C@H]1C(=O)N1C[C@H](O)C[C@H]1C(=O)NCC(=O)N[C@@H](Cc1cccs1)C(=O)N[C@@H](CO)C(=O)N1Cc2ccccc2C[C@@H]1C(=O)N(CC(=O)NC(CCCN=C(N)N)C(=O)O)C1CCCCC1` (stereo in doubt) [listing 2 of 3 here], the ED50 in the data set on Oryctolagus cuniculus [9] was found to be 2.9 µg/mg/kg; in the data set with Oryctolagus cuniculus [11], 2.9 µg/mg/kg; in the data set on Oryctolagus cuniculus [12] it was 0.051 µg/mg/kg; with Oryctolagus cuniculus [13] it was 0.051 µg/mg/kg; in the data set on Oryctolagus cuniculus [14], 2.9 µg/mg/kg; with Oryctolagus cuniculus [15] it was 0.051 µg/mg/kg. Moreover, the Inhibition in the data set with Oryctolagus cuniculus [10] and in the data set on Rattus norvegicus [16] was 100% each time.

`NC(N)=NCCCC(N)C(=O)NC(CCCN=C(N)N)C(=O)N1CCC[C@H]1C(=O)N1C[C@H](O)C[C@H]1C(=O)NCC(=O)N[C@@H](Cc1cccs1)C(=O)N[C@@H](CO)C(=O)N1Cc2ccccc2C[C@@H]1C(=O)N(CC(=O)NC(CCCN=C(N)N)C(=O)O)C1CCCCC1` (stereo in doubt) [listing 3 of 3 here]: in the data set listed under Rattus norvegicus [17], the Recovery is 73%. Further, the Selectivity entry with Oryctolagus cuniculus [18] was “inactive”.

One may read the pA2 as a measure of antagonist potency on a negative log scale. For `N=C(N)NCCCCC(=O)N[C@@H](CCCNC(=N)N)C(=O)N1CCC[C@H]1C(=O)N1C[C@H](O)C[C@H]1C(=O)NCC(=O)N[C@@H](Cc1cccs1)C(=O)N[C@@H](CO)C(=O)N1Cc2ccccc2C[C@@H]1C(=O)N(CC(=O)N[C@@H](CCCNC(=N)N)C(=O)O)C1CCCCC1`, the Ki at B2 bradykinin receptor [1] is 12 nM. In addition, the half-life in data set [3] was 3.9 h; in data set [7] it was more than 6 h; in [8] it was more than 6 h. In addition, the pA2 on B2 bradykinin receptor [4] is 9.09. The “Log Ki” value in [5] was -8.85.

For the molecule `NC(N)=NCCCC(N)C(=O)NC(CCCN=C(N)N)C(=O)N1CCC[C@H]1C(=O)N1C[C@H](O)C[C@H]1C(=O)NCC(=O)N[C@@H](Cc1cccs1)C(=O)N[C@@H](CO)C(=O)N1Cc2ccccc2C[C@@H]1C(=O)N(CC(=O)NC(CCCN=C(N)N)C(=O)O)CC1CCCCC1` (stereo in doubt), the Ki at B2 bradykinin receptor [1] is 0.166 nM. Further, the “Log Ki” value in data set [5] was -10.09. The IC50 in [6] is more than 10000 nM. Further, the pA2 result in data set [19] was “Agonist”.
